The source of these data is ChEMBL document CHEMBL5230173, “Site-directed late-stage diversification of macrocyclic nannocystins facilitating anticancer SAR and mode of action studies” (RSC Med Chem, 2023).

In general, IC50 refers to the concentration that gives 50% inhibition.

Molecules are shown by their SMILES.

Data set [1] deals with MDA-MB-231. Kind of data set: Antiproliferative activity against human MDA-MB-231 cells assessed as inhibition of cell growth incubated for 72 hrs by CCK-8 assay. Particulars: MDA-MB-231, 72 h; call rule not given here. Background: Formazan colour is commonly taken as a measure of viable cells.
Data set [2] has as its system HCT-116. Briefly: Antiproliferative activity against human HCT-116 cells assessed as inhibition of cell growth incubated for 72 hrs by CCK-8 assay. Particulars: HCT-116, 72 h.
Data set [3] relates to HCT-8. Kind of data set: Antiproliferative activity against human HCT-8 cells assessed as inhibition of cell growth incubated for 72 hrs by CCK-8 assay. Particulars: HCT-8, 72 h.
The nature of data set [4]: Drug localization in endoplasmic reticulum of human MDA-MB-231 cells at 500 nM incubated for 8 hrs by ER-tracker red based laser scanning confocal microscopic analysis. Particulars: mda-mb-231, 8 h, 0.5 µM. It is filed as ADME, cell-based. In outline:
(§1)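 HCT-8 (250 nM) and MDA-MB231 (500 nM) cells were seeded at 4 × 10^4 on slides for 24 h, then exposed to the probe for 8 h. After an HBSS wash, cells were stained with ER-Tracker Red for 20 min at 37 °C, washed twice with medium, and fixed in 4% formaldehyde for 2 min. Confocal imaging used probe ex 405/em 460 nm and tracker ex 587/em 615 nm.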

Data set [5] can be described thus: Drug uptake in human MDA-MB-231 cells at 1 uM by laser scanning confocal microscopic analysis. It is filed as ADME, cell-based. Particulars: mda-mb-231, 1 h, TDE = time-dependent effect, time < 60 min. The method, boiled down:
(§2)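 MDA-MB231 cells were seeded at 6 × 10^4 on slides for 24 h in DMEM with 10% FBS. Cells were then PBS-washed twice, fixed in 4% formaldehyde for 2 min, and imaged by confocal microscopy (ex 405, em 460 nm).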

A short description of data set [6]: Drug uptake in human MDA-MB-231 cells incubated for 1 hrs by laser scanning confocal microscopic analysis. It is filed as ADME, cell-based. To be noted: mda-mb-231, 1 h, dose 0.25-2 µM. In outline: as §2
A short description of data set [7]: Drug localization in endoplasmic reticulum of human HCT-8 cells at 250 nM incubated for 8 hrs by ER-tracker red based laser scanning confocal microscopic analysis. It is filed as ADME, cell-based. Particulars: hct-8, 8 h, 0.25 µM. The method, boiled down: as §1
Data set [8] is described as follows: Drug uptake in human MDA-MB-231 cells measured after compound washout by laser scanning confocal microscopic analysis. It is filed as ADME, cell-based.
Data set [9] deals with HCT-116. Kind of data set: Antiproliferative activity against human HCT-116 cells assessed as inhibition of cell growth by Celltiter-Glo luminescence assay. It is filed as functional, cell-based.
Data set [10] deals with HCT-116. Kind of data set: Antiproliferative activity against human HCT-116 cells assessed as inhibition of cell growth by thymidine plus proliferation assay. It is filed as functional, cell-based.

With `CC[C@H](C)[C@H]1C(=O)N[C@H](COC(=O)CCC(=O)O)C(=O)N[C@@H](C(C)(C)O)C(=O)O[C@H](c2ccccc2)[C@H](C)/C=C/C=C(\C)[C@H](OC)C[C@@H]2O[C@@]2(C)C(=O)N1C`, the IC50 in [1] is 52.6 nM; in data set [2] it was above 200 nM; in [3], 115 nM.

On to `CC[C@H](C)[C@H]1C(=O)N[C@H](COC(=O)/C=C/c2cc(F)cc(F)c2)C(=O)N[C@@H](C(C)(C)O)C(=O)O[C@H](c2ccccc2)[C@H](C)/C=C/C=C(\C)[C@H](OC)C[C@@H]2O[C@@]2(C)C(=O)N1C`, for which the figures for the IC50 in data set [1], in data set [2] and in data set [3] were 78.8 nM, 23.5 nM and 24.9 nM, respectively.

As for `CC[C@H](C)[C@H]1C(=O)N[C@H](CO)C(=O)N[C@@H](C(C)(C)O)C(=O)O[C@H](c2ccccc2)[C@H](C)/C=C/C=C(\C)[C@H](OC)C[C@@H]2O[C@@]2(C)C(=O)N1C`, the IC50 is 29.4 nM in data set [1], 37.6 nM in [2] and 32.2 nM in [3].

`CC[C@H](C)[C@H]1C(=O)N[C@H](COC(=O)C2CCCCC2)C(=O)N[C@@H](C(C)(C)O)C(=O)O[C@H](c2ccccc2)[C@H](C)/C=C/C=C(\C)[C@H](OC)C[C@@H]2O[C@@]2(C)C(=O)N1C`: the IC50 was found to be 20.7 nM in [1], 37.7 nM in data set [2] and 44 nM in data set [3].

On to `CC[C@H](C)[C@H]1C(=O)N[C@H](COC(=O)/C=C/c2ccccc2)C(=O)N[C@@H](C(C)(C)O)C(=O)O[C@H](c2ccccc2)[C@H](C)/C=C/C=C(\C)[C@H](OC)C[C@@H]2O[C@@]2(C)C(=O)N1C`, for which the IC50 turned out to be 45.8 nM in data set [1], 18.7 nM in data set [2] and 27.6 nM in data set [3].

On to `C=CC(=O)OC[C@H]1NC(=O)[C@H]([C@@H](C)CC)N(C)C(=O)[C@]2(C)O[C@H]2C[C@@H](OC)/C(C)=C/C=C/[C@@H](C)[C@@H](c2ccccc2)OC(=O)[C@H](C(C)(C)O)NC1=O`, for which the figures for the IC50 in [1], in data set [2] and in data set [3] were 81.8 nM, 51.9 nM and 35.5 nM, respectively.

Take `CC[C@H](C)[C@H]1C(=O)N[C@H](COC(=O)c2cc3ccc(N(CC)CC)cc3oc2=O)C(=O)N[C@@H](C(C)(C)O)C(=O)O[C@H](c2ccccc2)[C@H](C)/C=C/C=C(\C)[C@H](OC)C[C@@H]2O[C@@]2(C)C(=O)N1C`: the Drug uptake result in data set [4] is recorded as “Active”; in [5] it was “Tde”; in data set [6], “Dose-Dependent Effect”; in [7], “Active”; in [8], “Active”. Moreover, the IC50 came out at 141 nM in data set [1], 136 nM in data set [2] and 52.3 nM in [3].

As to `CC[C@H](C)[C@H]1C(=O)N[C@H](Cc2cc(Cl)c(O)c(Cl)c2)C(=O)N[C@@H](C(C)(C)O)C(=O)O[C@H](c2ccccc2)[C@H](C)/C=C/C=C(\C)[C@H](OC)C[C@@H]2O[C@@]2(C)C(=O)N1C`, the IC50 in data set [1] stood at 15.2 nM; in [2] it was 4.2 nM; in data set [3], 10.9 nM; in data set [9], 2.6 nM; in data set [10], 1.2 nM.

Take `CC[C@H](C)[C@H]1C(=O)N[C@H](COC(=O)C2=CCC2)C(=O)N[C@@H](C(C)(C)O)C(=O)O[C@H](c2ccccc2)[C@H](C)/C=C/C=C(\C)[C@H](OC)C[C@@H]2O[C@@]2(C)C(=O)N1C`: the IC50 in data set [1] came out at 43.5 nM; in [2], 29.8 nM; in data set [3], 2.9 nM.

As to `CC[C@H](C)[C@H]1C(=O)N[C@H](COC(=O)c2ccccc2)C(=O)N[C@@H](C(C)(C)O)C(=O)O[C@H](c2ccccc2)[C@H](C)/C=C/C=C(\C)[C@H](OC)C[C@@H]2O[C@@]2(C)C(=O)N1C`, the IC50 in [1] turned out to be 40.1 nM; in [2], 13.7 nM; in [3], 23.4 nM.

Consider `CC[C@H](C)[C@H]1C(=O)N[C@H](COC(C)=O)C(=O)N[C@@H](C(C)(C)O)C(=O)O[C@H](c2ccccc2)[C@H](C)/C=C/C=C(\C)[C@H](OC)C[C@@H]2O[C@@]2(C)C(=O)N1C`, for which the IC50 in data set [1] was found to be 17 nM; in [2], 17.5 nM; in data set [3], 24.3 nM.

Regarding `CC[C@H](C)[C@H]1C(=O)N[C@H](COC(=O)C2CC2)C(=O)N[C@@H](C(C)(C)O)C(=O)O[C@H](c2ccccc2)[C@H](C)/C=C/C=C(\C)[C@H](OC)C[C@@H]2O[C@@]2(C)C(=O)N1C`, the IC50 in data set [1] was 61.8 nM; in data set [2] it was 42.7 nM; in data set [3], 19.6 nM.

As to `CC[C@H](C)[C@H]1C(=O)N[C@H](COC(=O)c2ccncc2)C(=O)N[C@@H](C(C)(C)O)C(=O)O[C@H](c2ccccc2)[C@H](C)/C=C/C=C(\C)[C@H](OC)C[C@@H]2O[C@@]2(C)C(=O)N1C`, the IC50 amounted to 32.3 nM in [1], 10.3 nM in data set [2] and 57.4 nM in data set [3].

Regarding `CC[C@H](C)[C@H]1C(=O)N[C@H](COC(=O)c2sc(C)nc2C)C(=O)N[C@@H](C(C)(C)O)C(=O)O[C@H](c2ccccc2)[C@H](C)/C=C/C=C(\C)[C@H](OC)C[C@@H]2O[C@@]2(C)C(=O)N1C`, the IC50 in data set [1] is 20.6 nM; in [2], 2.9 nM; in data set [3] it was 60.5 nM.

For `CCCCC(=O)OC[C@H]1NC(=O)[C@H]([C@@H](C)CC)N(C)C(=O)[C@]2(C)O[C@H]2C[C@@H](OC)/C(C)=C/C=C/[C@@H](C)[C@@H](c2ccccc2)OC(=O)[C@H](C(C)(C)O)NC1=O`, the IC50 in [1] came out at 46.2 nM; in data set [2] it was 27.1 nM; in data set [3], 18.4 nM.

Regarding `CCCCCCCCCC(=O)OC[C@H]1NC(=O)[C@H]([C@@H](C)CC)N(C)C(=O)[C@]2(C)O[C@H]2C[C@@H](OC)/C(C)=C/C=C/[C@@H](C)[C@@H](c2ccccc2)OC(=O)[C@H](C(C)(C)O)NC1=O`, the IC50 in data set [1] was 97.4 nM; in [2], 76.6 nM; in [3], 16.7 nM.
